Bioassay records as filed in PubChem BioAssay.
V1R ag counter – counter-screen for oxytocin receptor agonists: human V1a receptor agonists | AID 2797 | CHO-V1R cells, Fluo-8 calcium fluorescence, agonist mode; 0% DMSO, 100% 3 nM vasopressin | 320,000 compounds, 0.25% hits | P37288 | activation, % at 3 µM;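 active = activation above the mean activation of all tested compounds plus 3 SD, per screening run, cut at about 20% in these data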;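 also: signal is peak over basal fluorescence ratio across a 100 second FLIPR read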
TAAR1 antagonist – human TAAR1 antagonism; 360,000 compounds, 1.5% hits; CHO RD-HGA16 TAAR1, Fluo-8 calcium fluorescence, antagonist; Q96RJ0; inhibition, % at 3 µM;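 active = inhibition above a per-plate cutoff, the mean inhibition of test compounds on that plate plus 3 SD, cut at about 49% in these data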;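 also: 0% = DMSO plus EC80 beta-PEA response and 100% = DMSO alone without agonist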
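Test system: RD-HGA16 CHO cells with stable hTAAR1 and Gα16 / Probe or stimulus: EC80 β-phenethylamine stimulus / Times: seeding 17-24 h prior, 75-min 37 °C, 30-min RT dye loading / Detection: Fluo-8 calcium-sensitive fluorescence / Read-out basis: % inhibition scaled between DMSO and EC80 PEA controls / Repeats: singlicate, one well per test compound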
OXTR potentiate – potentiators of human oxytocin receptor. 320,000 compounds, 0.061% hits. activation, % at 3 µM. AID 2445. CHO-OTR cells, Fluo-8 calcium fluorescence, potentiator mode; 0% = oxytocin EC15, 100% = EC100. P30559;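 active = activation above that plate's cutoff, the mean activation of tested compounds plus 3 SD, cut at about 6.6% in these data, passing the limit was not always enough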;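 also: 100% uses oxytocin at 75 nM as the full agonist control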
Target sequence (P30559 whole entry, looked up): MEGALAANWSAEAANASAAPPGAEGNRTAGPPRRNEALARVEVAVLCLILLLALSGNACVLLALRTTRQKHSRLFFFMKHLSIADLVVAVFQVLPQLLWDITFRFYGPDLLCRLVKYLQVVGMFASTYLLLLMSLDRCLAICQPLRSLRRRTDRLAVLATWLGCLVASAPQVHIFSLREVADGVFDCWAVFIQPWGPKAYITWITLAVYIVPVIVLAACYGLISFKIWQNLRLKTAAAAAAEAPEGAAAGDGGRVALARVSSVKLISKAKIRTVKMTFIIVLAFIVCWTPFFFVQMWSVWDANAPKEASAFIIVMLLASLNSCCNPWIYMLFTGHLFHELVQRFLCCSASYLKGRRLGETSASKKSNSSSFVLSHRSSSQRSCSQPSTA
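System: human OTR in CHO cells; Also added: sub-maximal oxytocin, roughly EC15; Timing: compound 6 min at room temperature before oxytocin, 100 s read; Technique: Fluo-8 intracellular calcium fluorescence, ex 470-495, em 515-575 nm; Controls: oxytocin EC15 low and EC100 high; Replication: singlicate.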
OXTR agonist – agonists of human oxytocin receptor. AID 2435. CHO-OTR cells, Fluo-8 calcium fluorescence; normalized: DMSO 0%, oxytocin 100%. activation, % at 3 µM. 320,000 compounds, 0.32% hits;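 active = activation above the mean of all tested compounds plus 3 SD, cutoff set per screening run, cut at about 20% in these data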;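 also: peak over basal fluorescence ratio from a 100 s FLIPR kinetic read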
TAAR1 agonist – human TAAR1 agonism; Q96RJ0; CHO RD-HGA16 TAAR1, Fluo-8 calcium fluorescence; vehicle wells 0%, saturating PEA agonist 100%; activation, % at 3 µM; 360,000 compounds, 0.99% hits;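 active = activation above the mean activation of all test compounds in the run plus 3 SD, cut at about 38% in these data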
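System: CHO RD-HGA16 cells carrying human TAAR1 plus Gα16; Incubation: 17-24 h seeding, 75 min 37 °C dye, 30 min RT; Measured by: Fluo-8 fluorescence, 5 s baseline then 140 s kinetic read; Control set: DMSO and PEA EC100; Replication: single well for each compound.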
* hit, by the source's call. Shown are actives, neighbours in structure and some others; about 2.3% of the full set was active somewhere.

Results for O=C(CN1CCN(c2ccccn2)CC1)Nc1ccccc1F ?
V1R ag counter: 0; TAAR1 antagonist: 1; OXTR potentiate: -9; OXTR agonist: 0; TAAR1 agonist: 5

Results for CCc1sc(-c2c(C#N)c(N)nc3c2CCCCCC3)cc1[N+](=O)[O-] ?
V1R ag counter: 0; TAAR1 antagonist: -1; OXTR potentiate: 3; OXTR agonist: 16; TAAR1 agonist: 53*

What do the screens show for `COc1ccc(N(CC(=O)N2CCc3ccccc3C2)S(C)(=O)=O)cc1`?
V1R ag counter: 1; TAAR1 antagonist: 2; OXTR potentiate: -5; OXTR agonist: 0; TAAR1 agonist: 42*

What do the screens show for `CCOC(=O)N1CCN(C2OC(=O)c3ccccc32)CC1` (centres undefined)?
V1R ag counter: 3; TAAR1 antagonist: -6; OXTR potentiate: -5; OXTR agonist: 0; TAAR1 agonist: 38*

How did O=C1Nc2ccccc2/C1=C\C(=O)c1ccccc1 do in these assays?
V1R ag counter: 1; TAAR1 antagonist: 20; OXTR potentiate: -22; OXTR agonist: 0; TAAR1 agonist: 12

What do the screens show for `CC1(C(=O)Nc2cnc3ccccc3c2)CCN1Cc1ccccc1OC(F)F` (centres undefined)?
TAAR1 antagonist: 62*; TAAR1 agonist: 4

How did CCCCNc1c(-c2ccc(OC)c(Sc3ccc(OC)cc3)c2)nc2ccccn12 do in these assays?
V1R ag counter: 2; OXTR potentiate: -10; OXTR agonist: -1

How did Cc1ccc(-c2c(C#N)c(N)n(-c3ccc(C)cc3)c(=O)c2C#N)cc1 do in these assays?
V1R ag counter: 9; TAAR1 antagonist: 10; OXTR potentiate: -11; OXTR agonist: 10; TAAR1 agonist: 5

What do the screens show for `COc1cc(/C=C/C(=O)OCC(=O)NC(=O)NC(C)(C)C)cc(OC)c1OC`?
V1R ag counter: 0; TAAR1 antagonist: 16; OXTR potentiate: -10; OXTR agonist: -2; TAAR1 agonist: 3

Results for COc1cc(C(=O)Nc2ccc(F)cc2Cl)ccc1OCC(=O)N1CCOCC1 ?
V1R ag counter: 0; TAAR1 antagonist: -3; OXTR potentiate: -10; OXTR agonist: 1; TAAR1 agonist: 3

What do the screens show for `C=CCC[C@H](Cc1ccc(F)cc1)C(=O)OC[C@@H](C)NC(=O)[C@@H](CC=C)CC(=O)N[C@H](CO)Cc1ccccc1`?
V1R ag counter: 3; TAAR1 antagonist: 51*; OXTR potentiate: -8; OXTR agonist: -1; TAAR1 agonist: 17

Results for CCCc1cc(=O)oc2cc(C)cc(OCC(=O)NCc3cccnc3)c12 ?
V1R ag counter: 0; TAAR1 antagonist: -33; OXTR potentiate: -13; OXTR agonist: -2; TAAR1 agonist: 1

Results for CC(=O)c1c(C)[nH]c(C(=O)CSc2nnc(-c3ccccc3)o2)c1C ?
V1R ag counter: 9; TAAR1 antagonist: 56*; OXTR potentiate: -16; OXTR agonist: 11; TAAR1 agonist: 33

Results for Cc1cc(C(=O)N/N=C/c2cc(Br)ccc2OC(=O)c2ccccc2)n[nH]1 ?
V1R ag counter: 2; TAAR1 antagonist: 51*; OXTR potentiate: -15; OXTR agonist: -2; TAAR1 agonist: 13

What do the screens show for `CNc1ncnc(NC)c1[N+](=O)[O-]`?
TAAR1 antagonist: 9; TAAR1 agonist: 3

Results for CCOc1ccc(C(C(=O)NCC2CCCO2)N(C(=O)c2snc(C(N)=O)c2N)c2ccc(F)cc2)cc1 (centres undefined) ?
V1R ag counter: 1; TAAR1 antagonist: 49*; OXTR potentiate: -21; OXTR agonist: 1; TAAR1 agonist: 28

What do the screens show for `CCn1c(SCc2ccc(C(=O)Nc3cc(C)cc(C)c3)cc2)nnc1-c1ccncc1`?
V1R ag counter: 1; TAAR1 antagonist: 59*; OXTR potentiate: -18; OXTR agonist: 4; TAAR1 agonist: 22

What do the screens show for `Cc1ccc(OCC(=O)NCc2cccs2)c([N+](=O)[O-])n1`?
V1R ag counter: 1; TAAR1 antagonist: 7; OXTR potentiate: 0; OXTR agonist: 1; TAAR1 agonist: 9

Results for COc1cc(NC(=O)c2ccccc2)c(OC)cc1NC(=O)CN1CCCCC1 ?
V1R ag counter: 0; TAAR1 antagonist: -19; OXTR potentiate: -18; OXTR agonist: -1; TAAR1 agonist: -2

How did CCC(=O)OCC(=O)c1c(N)n(Cc2ccccc2)c(=O)n(C)c1=O do in these assays?
V1R ag counter: 1; TAAR1 antagonist: -7; OXTR potentiate: -4; OXTR agonist: 0; TAAR1 agonist: 4
